Among the data in PubChem BioAssay are outcome, potentiation and activation values, retold here.

Structures are written as SMILES. Activity calls are given as the source filed them.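 How the source made its calls, unless noted: active means mean duplicate potentiation above the buffer control mean plus 5 SD of buffer wells; inactive means the rest.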

Assay [1] in a line: thallium flux activation in parental CHO cells, counter-screen for KCNQ1 potentiator project (AID 493006;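 active means duplicate-averaged activation above buffer control mean plus 5 SD of those controls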;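 on activation: fluorescence ratio of max minus min over baseline after K+ and Tl+ depolarization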). To be noted: parental CHO-K1 cells, FluxOR thallium flux, at 10 µM; stronger effect = higher value. The method in brief:
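Material: parental CHO-K1 cells, FluxOR dye-loaded; Also added: Potassium/thallium depolarization pulse; Schedule: overnight 37 °C plating, 90 min dye, 20 min dark compound; Signal: kinetic FluxOR fluorescence, 10 s baseline, 110 s after stimulus.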
(In general: The purpose of a counterscreen is to sort out artefacts and off-target activity.)

In assay [2] the target is Potassium voltage-gated channel subfamily KQT member 1 (Homo sapiens) (UniProt P51787). The assay can be described thus: KCNQ1 potassium channel potentiators, confirmation, FluxOR thallium flux, CHO cells, duplicates (AID 493007;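 active means potentiation averaged over duplicate wells exceeding buffer-only control mean by more than 3 SD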;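 on outcome: cells depolarized by a potassium plus thallium sulfate stimulus after compound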). As to conditions: KCNQ1 cell line, FluxOR thallium flux fluorescence, at 10 µM; stronger effect = higher value, % of reference activator effect, buffer zero. The method in brief: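 System: KCNQ1-expressing CHO cell line; technique: kinetic thallium influx fluorescence with FluxOR dye, 10 s baseline, 110 s post-stimulus; timing: dye 90 min then compound 20 min, both at room temperature; controls: buffer-only wells as 0% and R-L3 activator as 100%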

Assay [3] concerns the target Potassium voltage-gated channel subfamily KQT member 2 (Rattus norvegicus) (UniProt O88943). Put plainly: rat KCNQ2 channel potentiation, selectivity assay for KCNQ1 potentiator project, KCNQ2-CHO-K1 cells (AID 493009).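 Further: assay conditions were tuned for KCNQ1 rather than KCNQ2 modulators; signal is max minus min fluorescence divided by baseline after thallium stimulus.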 As to conditions: FluxOR thallium flux fluorescence, at 10 µM; stronger effect = higher value, scaled: buffer 0, activator control 100.
The target of assay [4] is Potassium voltage-gated channel subfamily KQT member 1 (Homo sapiens) (UniProt P51787). Put plainly: KCNQ1 channel current potentiators, confirmation, orthogonal assay for KCNQ1 potentiator project, IonWorks patch clamp, KCNQ1-CHO cells (AID 493184;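 active means current rise at least 3 SD above the untreated control mean in each of two repeat wells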). As to conditions: automated patch clamp current, at 10 µM; stronger effect = higher value. The method in brief: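 Test system: KCNQ1-expressing CHO cells. Medium: pH 7.4 external bath. Probe or stimulus: voltage step from -90 mV holding to +40 mV, 2,000 ms. Compound: 10 µM final, single point. Detection: automated perforated-patch electrophysiology. Read-out: percent current increase versus pre-compound level. Repeats: two replicates.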
In general terms: Patch clamp records ionic current or voltage across a cell membrane.

Potassium voltage-gated channel subfamily KQT member 2 (Rattus norvegicus), sequence (O88943 whole entry, looked up): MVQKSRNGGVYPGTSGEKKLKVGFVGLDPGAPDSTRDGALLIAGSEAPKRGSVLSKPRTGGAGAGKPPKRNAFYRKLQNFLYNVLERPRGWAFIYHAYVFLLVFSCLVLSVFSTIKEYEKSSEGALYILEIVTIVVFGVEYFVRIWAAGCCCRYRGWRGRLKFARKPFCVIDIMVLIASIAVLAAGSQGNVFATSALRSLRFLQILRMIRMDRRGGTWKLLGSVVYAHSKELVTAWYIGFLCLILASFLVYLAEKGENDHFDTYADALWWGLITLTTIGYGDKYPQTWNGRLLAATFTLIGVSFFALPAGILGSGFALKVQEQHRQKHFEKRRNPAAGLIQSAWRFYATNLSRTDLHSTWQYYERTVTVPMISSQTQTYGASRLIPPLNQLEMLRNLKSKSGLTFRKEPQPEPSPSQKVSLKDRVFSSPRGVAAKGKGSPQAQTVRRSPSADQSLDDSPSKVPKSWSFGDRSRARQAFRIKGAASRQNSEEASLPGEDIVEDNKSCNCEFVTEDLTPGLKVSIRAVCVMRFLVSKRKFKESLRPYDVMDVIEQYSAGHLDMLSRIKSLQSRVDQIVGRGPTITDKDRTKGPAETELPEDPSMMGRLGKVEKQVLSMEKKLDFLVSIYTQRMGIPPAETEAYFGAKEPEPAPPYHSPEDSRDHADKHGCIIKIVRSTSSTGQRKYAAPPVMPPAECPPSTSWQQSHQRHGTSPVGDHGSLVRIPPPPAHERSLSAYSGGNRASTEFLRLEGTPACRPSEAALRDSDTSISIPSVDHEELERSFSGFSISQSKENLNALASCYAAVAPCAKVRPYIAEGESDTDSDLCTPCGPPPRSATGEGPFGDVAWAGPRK
Potassium voltage-gated channel subfamily KQT member 1 (Homo sapiens), sequence (P51787 whole entry, looked up): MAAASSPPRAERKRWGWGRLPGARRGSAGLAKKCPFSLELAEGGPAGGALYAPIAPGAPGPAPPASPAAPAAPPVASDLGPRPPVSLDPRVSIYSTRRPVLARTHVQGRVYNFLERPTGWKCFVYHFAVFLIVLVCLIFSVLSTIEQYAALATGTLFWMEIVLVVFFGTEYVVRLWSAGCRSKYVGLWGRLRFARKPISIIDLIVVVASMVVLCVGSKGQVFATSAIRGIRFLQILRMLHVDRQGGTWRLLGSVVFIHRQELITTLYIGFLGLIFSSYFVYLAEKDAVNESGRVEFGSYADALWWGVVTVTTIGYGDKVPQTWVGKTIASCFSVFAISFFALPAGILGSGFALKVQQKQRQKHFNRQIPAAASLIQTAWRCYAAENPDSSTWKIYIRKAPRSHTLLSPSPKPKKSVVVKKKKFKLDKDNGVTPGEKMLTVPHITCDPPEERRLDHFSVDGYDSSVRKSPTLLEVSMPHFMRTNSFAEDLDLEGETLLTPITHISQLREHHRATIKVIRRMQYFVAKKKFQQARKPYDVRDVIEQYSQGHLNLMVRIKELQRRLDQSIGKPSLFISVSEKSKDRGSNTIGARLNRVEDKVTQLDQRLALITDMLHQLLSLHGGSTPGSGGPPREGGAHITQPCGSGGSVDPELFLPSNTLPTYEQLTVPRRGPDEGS

As to `CCOC(=O)c1c(NC(=O)C(C)N2CCN(C(=O)c3ccco3)CC2)sc2c1CCCC2` (stereo not given), the result in assay [1] and in assay [4] was inactive. In addition, the results for the potentiation in assay [2] and in assay [3] were 53% (active) and 160% (active), respectively.

With `Cc1ccc(S(=O)(=O)N2CCCC(C(=O)Nc3ccc(C(=O)O)cc3)C2)cc1Cl` (stereo not given), the result in assay [1], in assay [2], in assay [3] and in assay [4] was inactive.

`O=C(NN=C1CCCC1)c1n[nH]c2c1CCC2`: the activation in assay [1] was 196% (active). Moreover, the figures for the potentiation in assay [2] and in assay [3] were 35% (active) and 178% (active), respectively. Besides, the result in assay [4] was inactive.

As for `COC(=O)c1cc2c(ccc3ccccc32)oc1=O`, the result in assay [1], in assay [2], in assay [3] and in assay [4] was inactive.

On to `COc1ccc(C2NC(c3ccc(OC)c(OC)c3OC)C(C)C(=O)C2C)c(OC)c1OC` (stereo not given), for which the result in assay [1], in assay [2], in assay [3] and in assay [4] was inactive.

In the case of `O=c1[nH]c(=S)[nH]c2sc3c(c12)CCCCCC3`, in assay [1], the activation was 138% (active). Moreover, the result in assay [2], in assay [3] and in assay [4] was inactive.

For the compound `COc1cccc(C(=O)NNC(=O)C(=O)Nc2ccc(C)cc2)c1`, the activation in assay [1] is 206% (active). Also, the potentiation in assay [2] is 92% (active); in assay [3], 308% (active). In addition, the outcome in assay [4] was inactive.

As to `N#C/C=C1/NC(=O)c2ccccc2S1`, the activation in assay [1] is 138% (active). Besides, the potentiation in assay [2] was 22.5% (active); in assay [3] it was 166% (active). The outcome in assay [4] was inactive.

As to `Cc1c(-c2ccccc2)sc2nc[nH]c(=S)c12`, the activation in assay [1] is 307% (active). Besides, the potentiation is 130% (active) in assay [2] and 304% (active) in assay [3]. In addition, the result in assay [4] was inactive.

For the compound `CCn1c(SC(C)C(=O)O)nc2sc3c(c2c1=O)CCC3` (stereo not given), the activation in assay [1] was 203% (active). Also, the potentiation in assay [2] was 42.5% (active); in assay [3] it was 230% (active). Further, the outcome in assay [4] was inactive.

For the compound `COc1cc2c(cc1OC)C(C)N(C(=S)NC(=O)c1ccccc1)CC2` (stereo not given), the activation in assay [1] was 141% (active). Also, the result in assay [2], in assay [3] and in assay [4] was inactive.

For `CCOc1ccc(C2C(C#N)=C(N)N(c3sc4c(c3C#N)CCCC4)C3=C2C(=O)CCC3)cc1` (stereo not given), the outcome in assay [1], in assay [2], in assay [3] and in assay [4] was inactive.

As to `CCOc1ccc2c(c1)C(NC(C)=O)C(=O)N2CCN1CCOCC1` (stereo not given), the outcome in assay [1], in assay [2], in assay [3] and in assay [4] was inactive.

For `COC(=O)c1c(NC(=S)Nc2ccccc2Cl)sc(C)c1C`, the result in assay [1], in assay [2], in assay [3] and in assay [4] was inactive.

In the case of `COC(=O)c1ccc(C(=O)NC(=S)Nc2nc3c(s2)CCCC3)cc1`, in assay [1], the activation was 210% (active). The potentiation in assay [2] is 169% (active); in assay [3], 411% (active). For the same compound, the result in assay [4] was inactive.

On to `Cc1c(C(=O)NC(=S)NCc2cccnc2)oc2ccccc12`, for which the outcome in assay [1], in assay [2], in assay [3] and in assay [4] was inactive.

In the case of `Cc1ccc(-c2ccc(C3C(C#N)=C(N)Oc4n[nH]c(C)c43)o2)cc1` (stereo not given), the result in assay [1], in assay [2], in assay [3] and in assay [4] was inactive.

As for `O=C(O)C1C2CCC(O2)C1C(=O)NCCC1=CCCCC1` (stereo not given), the outcome in assay [1], in assay [2], in assay [3] and in assay [4] was inactive.

In the case of `COC(=O)c1c(NC(=S)Nc2ccc(F)cc2[N+](=O)[O-])sc2c1CCCCC2`, the activation in assay [1] is 160% (active). The potentiation was 32.5% (active) in assay [2] and 180% (active) in assay [3]. Further, the result in assay [4] was inactive.

Regarding `Cc1cc(NS(=O)(=O)c2ccc(NC(=O)C(C)Oc3ccccc3Cl)cc2)no1` (stereo not given), the result in assay [1], in assay [2], in assay [3] and in assay [4] was inactive.

On to `COc1ccc(CN(C)C(=O)c2ccc3ccccc3n2)cc1F`, for which the outcome in assay [1], in assay [2], in assay [3] and in assay [4] was inactive.

Turning to `Cc1ccccc1NC1=NC(=S)N(c2ccccc2)C12CCCCC2`, the activation in assay [1] is 176% (active). Further, the potentiation in assay [2] is 26% (active); in assay [3], 156% (active). Further, in assay [4], the result was inactive.

For the compound `COc1cc(/C=N/Nc2snc(SC)c2C#N)ccc1O`, the outcome in assay [1], in assay [2], in assay [3] and in assay [4] was inactive.

With `O=C(NC(=S)N(CC1CCC1)CC1CCCO1)c1cccc([N+](=O)[O-])c1` (stereo not given), the activation in assay [1] is 224% (active). Also, the potentiation in assay [2] was 74.5% (active); in assay [3] it was 216% (active). Also, the outcome in assay [4] was inactive.

As for `COc1cc(OC)cc(C(=O)NC(=S)N(Cc2ccccc2)C(C)C)c1`, the activation in assay [1] is 294% (active). For the same compound, the potentiation is 150% (active) in assay [2] and 380% (active) in assay [3]. In assay [4], the result was inactive.

As to `COc1ccccc1C(=O)NNC(=O)C(=O)Nc1ccc(C)cc1`, the activation in assay [1] is 534% (active). Besides, the potentiation in assay [2] is 182% (active); in assay [3], 593% (active). The outcome in assay [4] was inactive.

As to `O=Cc1ccc2noc(-c3ccc(Cl)cc3)c2c1`, the result in assay [1], in assay [2], in assay [3] and in assay [4] was inactive.

`O=C(NC(=S)Nc1ccccc1N1CCCC1)c1cccc(F)c1`: the result in assay [1] and in assay [4] was inactive. Besides, the values for the potentiation in assay [2] and in assay [3] were 37% (active) and 144% (active), respectively.

For the compound `O=C(NC(=S)Nc1ccc2c(c1)OCCO2)c1ccco1`, the activation in assay [1] was 206% (active). Besides, the potentiation in assay [2] is 108% (active); in assay [3], 260% (active). Also, in assay [4], the result was inactive.

On to `C=CCOc1c(Br)cc(/C=N/Nc2ccc(C(=O)O)cc2)cc1OCC`, for which the outcome in assay [1], in assay [2], in assay [3] and in assay [4] was inactive.
